Hck-Nef inh – blocks Nef-activated human Hck kinase. inhibition, % at 20 µM. Recombinant Hck-YEEI plus Nef, Z-Lyte FRET kinase assay. P08631. 0.68% of 220,000 active;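 active means Hck-Nef kinase inhibition above about 50%, limit read from the data; inactive means inhibition below that limit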;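 further: 0% = DMSO with Hck plus Nef and 100% = Hck alone without Nef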
RanGTP-Imp inh – inhibitors of RanGTP-importin-beta interaction, primary screen, biochemical, FRET, CFP-Ran, YFP-importin-beta, homogeneous; AID 2216; cell-free CFP-Ran/YFP-importin-beta FRET ratio; inhibition, % (no concentration beside the values); 1.1% of 300,000 active;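 active means more than half of the replicate wells show a fall in the fluorescence ratio signal beyond about 16%, limit read from the data, passing the limit was not always enough; inconclusive means exactly half of the replicate wells pass the set limit; inactive means fewer than half of replicates pass the limit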;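 further: 0% = DMSO wells and 100% = Ran loaded with GDP instead of GTP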
Runt-CBFb FRET – inhibitors of human RUNX1 Runt domain binding to CBFb; Q01196+Q13951; Cerulean-Runt/Venus-CBFb FRET ratio 530/480, 1 h; inhibition, % at 20 µM; 0.46% of 220,000 active;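 active means inhibition over about 50% at 20 µM in the single-dose screen, limit read from the data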;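 further: 0% = DMSO wells and 100% = excess unlabeled CBFb competitor control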
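Doses: 20 µM compound in 1% DMSO | Material: Cerulean-labeled Runt domain protein | Amount: Each fluorescent fusion protein 100 nM | Schedule: Two 1 h room-temperature incubations shielded from light | Measured by: FRET fluorescence | Evaluation: Loss of energy transfer signal | Controls: Unlabeled CBFb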
Runt-SMMHC FRET – Runt domain-CBFb-SMMHC interaction inhibition | Q01196+Q13951 | Cerulean-Runt/Venus-CBFb-SMMHC FRET ratio 530/480, 1 h | inhibition, % at 20 µM | 0.74% of 220,000 active;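 active means mean inhibition across duplicate retests at 20 µM reaching about 50%, limit read from the data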;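 further: 0% = DMSO wells and 100% = wells with excess untagged CBFb-SMMHC; inhibitors lower the FRET ratio by blocking Runt binding to CBFb-SMMHC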
Numbers without * were called inactive; u = inconclusive; x = no result given; + = active, no number. This is a sample that favours compounds with a hit; in the whole collection about 1.7% have one here.

SMILES | Hck-Nef inh | RanGTP-Imp inh | Runt-CBFb FRET | Runt-SMMHC FRET
COCC(=O)N1CCCN(c2nc3c(C)cccc3cc2C#N)CC1 | 10 | 57* | 8 | 38
O=[N+]([O-])c1ccccc1Nc1c2ccccc2nc2ccccc12 | 18 | 11 | 1 | 1
S=C(Nc1ccc(Oc2ccccc2)cc1)N(CCCN1CCOCC1)Cc1ccccn1 | -6 | -2 | 8 | 10
CSc1ccccc1OCc1cc(C(=O)N2CCC(Oc3cccnc3)CC2)no1 | x | 5 | x | x
O=C(O)C1Sc2[nH]c(=O)sc2C2c3ccc(O)cc3OC(=O)C12 (centres undefined) | 30 | x | 20 | 87*
CC(C)n1c(=S)[nH]c2scc(-c3cccs3)c2c1=O | 98* | u | 8 | -12
COc1ccc(OC)c(NC(=O)Cc2ccc(NC3=NC4CS(=O)(=O)CC4S3)cc2)c1 (centres undefined) | x | -1 | x | x
O=C(O)COc1ccc2c(c1)O/C(=C\c1cccs1)C2=O | 14 | 14 | 18 | 56*
CCN1C=CC2=C(C#N)C(N)C(C#N)(C#N)C(c3ccccc3C(F)(F)F)C2C1 (centres undefined) | 32 | 58* | 76* | 83*
CC(C)C(C(=O)NCC1CCCO1)N(CC1CCCO1)C(=O)CNS(=O)(=O)c1ccccc1 (centres undefined) | x | 4 | x | x
CCOC(=O)c1cnn(CCOC(=O)c2cccs2)c1NC(=O)c1cccs1 | 3 | x | 0 | 1
COc1ccccc1/C=N\N=C(\N)c1ccccn1 | 0 | 4 | -2 | 5
Cc1ccc(Cl)cc1NC(=S)NCCCSC1CCCCC1 | -24 | -3 | -2 | -1
O=c1c2ccccc2sn1-c1ccccc1 | 96* | 3 | 32 | 57*
CCOC(=O)c1sc2ncc([N+](=O)[O-])cc2c1N | 19 | 7 | 1 | -1
N#Cc1c2c(c(NCc3ccco3)n3c1nc1ccccc13)CCC2 | 11 | 6 | 17 | x
COc1ccc(CNc2nc3ccccc3s2)cc1OC | x | 6 | x | x
CCN1C(=O)/C(=C2/C=Cc3cc(C)ccc3N2CC)N(C)C1=S | 2 | -3 | 8 | 0
CCCN(CCC)c1nc2ccccc2nc1C(C#N)C(=O)OC(C)COC (centres undefined) | -1 | 23* | x | x
c1ccc(CCNc2ccnc3cc4ccccc4cc23)cc1 | 156* | 152* | 36 | 93*
Cc1nn(C(=O)N(C)C)c(C)c1CN1C(=O)c2ccccc2C1=O | x | -1 | x | x
CCN(CC)C(=O)CSc1nc2ccccc2c(=O)n1-c1cccc(OC)c1 | 0 | -1 | 2 | -1
N/C(=N\OC(=O)/C=C/c1ccccc1)c1ccccn1 | -48 | 0 | 1 | 0
N#C/C(=C/c1ccc(N2CCCCCC2)o1)c1ccc(Cl)cc1 | -26 | 33* | 28 | 26
CCN1CCc2c(sc(NC(=O)CN3C(=O)c4ccccc4C3=O)c2C(N)=O)C1 | 27 | -4 | 62* | 102*
SMILES | Hck-Nef inh | RanGTP-Imp inh | Runt-CBFb FRET | Runt-SMMHC FRET
COc1ccc(/C=N/NC(=O)c2ccccc2O)cc1Cn1cc([N+](=O)[O-])cn1 | 27 | 5 | 3 | -1
COc1cc(/C=N/N2C(=O)CSC2=S)cc(Br)c1O | 76* | x | 5 | -39
CNc1oc(/C=C/c2ccccc2)nc1C#N | 20 | 0 | 33 | 84*
Cc1ccc(-c2ccc(NC(=O)C3C4C=CC(C4)C3C(=O)O)cc2)o1 (centres undefined) | 2 | 30* | 8 | 5
COc1ccc2nc(N3CCC(O)CC3)c(C#N)cc2c1 | 0 | 51* | 42 | 75*
O=C1/C(=C/N(C(=O)c2ccco2)c2ccc(Br)cc2)Sc2ccccc21 | 2 | 25* | 20 | 67
COc1ccc(S(=O)(=O)Nc2ccccc2OC)cc1NC(=O)c1cc2ccccc2oc1=O | 2 | 0 | -3 | -8
COc1cccc(C2C(C#N)=C(N)Oc3cc(N)ccc32)c1OC (centres undefined) | -10 | 105* | 72* | 100*
Cc1cccn2c(=O)c3cc(S(=O)(=O)c4ccccc4)c(=N)n(Cc4ccc(F)cc4)c3nc12 | x | -2 | x | x
O=C(CC(C(=O)O)c1c[nH]c2ccccc12)c1ccccc1 (centres undefined) | 32 | 42* | 1 | 3
COc1ccc(C2C(C#N)=C(N)Oc3cc(O)ccc32)cc1C (centres undefined) | x | 67* | x | x
O=C(O)c1ccc2c(c1)-c1nc3ccccc3n1C2=O | 9 | -1 | 0 | -1
CCOC(=O)N1CCN(Cc2nc3cc(NC(=O)c4cccs4)ccc3n2CC)CC1 | x | -2 | x | x

Compound activity (PubChem)
